In the library only some 3.1% were active in any assay of this set; here they are far more common.
CHO parental Ca: signal in parental CHO cells, OX1R antagonist counter-screen | hit rate 0.63% among 330,000 | inhibition, % at 5.6 µM | AID 463079 | parental CHO-K1, ATP-induced calcium, Fluo-8 fluorescence;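 active = inhibition above that plate's mean sample inhibition plus 3 SD, cut at about 26% in these data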;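 note: 0% = ATP-challenged DMSO wells and 100% = DMSO wells without ATP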
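Assay system: untransfected parental CHO cell line. Also added: ATP agonist challenge. Dosing: one dose, 5.6 µM nominal. Measured by: Fluo-8 fluorescence. Read-out: % inhibition. Benchmarks: ATP wells versus no-ATP DMSO wells. Repeats: no replicates.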
OX1R antag-1: antagonists of human orexin 1 receptor (OX1R); O43613; OX1R-expressing cells, FRET antagonist read-out; inhibition, % at 6.6 µM; hit rate 1.8% among 330,000; AID 485270; in the data active = inhibition mostly above about 38%, no sharp cut-off; inactive = mostly below about 40%;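 note: 0% = agonist challenge alone and 100% = reference antagonist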
Target sequence (O43613 whole entry, looked up): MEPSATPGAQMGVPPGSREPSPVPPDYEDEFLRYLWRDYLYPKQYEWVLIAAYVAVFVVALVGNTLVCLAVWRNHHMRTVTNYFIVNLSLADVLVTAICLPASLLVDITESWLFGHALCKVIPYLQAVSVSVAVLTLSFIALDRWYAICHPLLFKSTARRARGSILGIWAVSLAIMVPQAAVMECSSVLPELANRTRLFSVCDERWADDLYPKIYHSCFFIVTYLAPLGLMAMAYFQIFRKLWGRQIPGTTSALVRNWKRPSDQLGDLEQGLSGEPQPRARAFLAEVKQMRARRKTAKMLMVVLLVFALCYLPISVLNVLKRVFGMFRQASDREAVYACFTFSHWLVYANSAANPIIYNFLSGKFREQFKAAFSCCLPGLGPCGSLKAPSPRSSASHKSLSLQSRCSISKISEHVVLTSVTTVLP
GalR3 antagonist: antagonists of human GalR3; O60755; HEK293 GalR3-CNG cAMP membrane potential fluorescence; galR3 body fused to GalR1 C-terminus; inhibition, % at 3 µM; hit rate 0.44% among 360,000;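 active = inhibition above the screen-wide average plus 3 SD, cut at about 13% in these data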;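 note: forskolin and galanin both at EC90 stimulate the cells; cAMP rise reported by CNG channel membrane potential dye signal; 0% = forskolin plus galanin with DMSO and 100% = forskolin alone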
GPR7 antagonist: blocks human GPR7 receptor signaling; inhibition, % at 4.4 µM; hit rate 1.1% among 290,000; GPR7-expressing cells, fluorescence antagonist assay; in the data active = inhibition above about 16%, passing the limit was not always enough;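 note: cells stimulated with the agonist NPW; 0% = agonist with vehicle and 100% = vehicle without agonist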
OX1R antag-2: antagonists of human orexin 1 receptor. O43613. CHO/OX1R cells, Fluo-8 calcium fluorescence, orexin A. inhibition, % at 5 µM. hit rate 0.43% among 330,000. AID 434989;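 active = inhibition above its plate's threshold, mean inhibition of all tested compounds on the plate plus 3 SD, cut at about 37% in these data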;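 note: 0% = orexin A challenge wells and 100% = SB-334867-A antagonist wells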
An asterisk follows results filed as active; x = no result shown.

SMILES | CHO parental Ca | OX1R antag-1 | GalR3 antagonist | GPR7 antagonist | OX1R antag-2
CN(C)c1ccc(NC(=S)N2CCN(c3ncc(C(F)(F)F)cc3Cl)CC2)cc1 | -17.7 | 20.2 | -3.6 | -10.4 | 0.5
CCCCCCC(=O)NNC(=O)CC(=O)Nc1ccccc1C(=O)O | -4.4 | 10.0 | -10.5 | -0.2 | -8.2
Cc1cc(N2C(=O)C(O)=C(C(=O)c3ccco3)C2c2ccc([N+](=O)[O-])cc2)no1 (stereo not given) | -6.7 | 43.0 | -0.7 | -3.1 | -2.4
CCC(=O)NC1=C(NC(C)c2ccccc2)C(=O)c2ccccc2C1=O (stereo not given) | -11.6 | 63.8* | 7.8 | -6.8 | -21.1
O=C(c1cc(COc2ccc(F)cc2Cl)on1)N1CCC(OCc2cccnc2)CC1 | 60.6* | 56.7 | -2.1 | -6.5 | 45.3*
COc1ccc(NC(=O)c2cccc(S(=O)(=O)NCc3ccco3)c2)c(OC)c1 | -12.9 | 23.1 | -2.3 | x | -10.4
Cc1cc(OCC(=O)Nc2ccc3oc(-c4ccncc4)nc3c2)ccc1Cl | -4.1 | 9.0 | -6.1 | 18.3 | -13.4
C[C@@H]1CN([C@@H](C)CO)C(=O)CCCn2cc(nn2)CO[C@H]1CN(C)C(=O)Nc1ccnc(N2CCOCC2)c1 | x | x | -7.5 | x | x
Fc1ccccc1-c1nc2nc3ccccc3nc2n1CC1CCCO1 (stereo not given) | -17.8 | 17.9 | -5.3 | 12.6 | -11.4
N=c1c(C(=O)NC2CCCC2)cc2c(=O)n3ccccc3nc2n1CCCN1CCOCC1 | -0.7 | 44.5* | -8.8 | -1.5 | -14.2
CCN(CC)C(=O)CSc1nc(N)c(C#N)c(-c2cccs2)c1C#N | -16.6 | 1.7 | -2.1 | -4.4 | -9.1
Cc1ccc(-n2[nH]c(C)c(/C=N/NC(=O)c3ccc(O)cc3O)c2=O)cc1 | -3.7 | 37.6* | x | -2.8 | -5.4
O=C(COc1ccccc1-c1ccccc1)Nc1ccc(S(=O)(=O)NCc2ccco2)cc1 | -2.7 | 47.5* | -4.6 | 4.8 | 19.5
O=C1CS/C(=N/N=C/c2ccc(OS(=O)(=O)c3ccccc3)cc2)N1 | 0.7 | 70.5* | -2.9 | -1.2 | 0.0
c1csc(CCNc2ncnc3sc4c(c23)CCC4)c1 | 58.2* | 58.7* | 0.6 | x | -25.7
O=C(O)c1ccc(S(=O)(=O)/N=C2\C=C(Nc3ccccc3F)C(=O)c3ccccc32)cc1 | -16.6 | 63.4* | -10.8 | -38.2 | -11.4
CN1CCN(c2nc(-c3ccncc3)nc3ccccc23)CC1 | 3.9 | 22.6 | -4.4 | -7.9 | -12.0
Cc1ccc(-c2noc(CCCC(=O)NC3CCCCC3)n2)cc1 | 39.6* | 9.3 | -8.9 | 15.1 | -7.0
CC(=O)c1cc2c(cc1NC(=O)c1cccc(S(=O)(=O)N3CCN(C)CC3)c1)OCO2 | -12.3 | 17.6 | -0.5 | -4.9 | -25.3
OCCNCCOc1ccccc1-c1ccccc1 | -19.5 | 28.0 | -9.1 | -2.6 | -21.8
Cc1nc(SCc2nc3ccccc3[nH]2)c2oc3cc(Br)ccc3c2n1 | -11.0 | 48.2* | 0.9 | x | 26.8
O=C(Nc1ncccn1)c1ccc(Cl)c([N+](=O)[O-])c1 | 0.9 | 26.1* | -8.8 | -7.4 | -10.9
O=C(OCc1ccccn1)c1ccc(COc2ccc3ccccc3c2)o1 | 47.8* | 4.7 | -0.2 | -1.4 | 40.3
CC1C(=O)N2CCCc3cc(NC(=O)C(=O)NCCc4ccc(F)cc4)cc1c32 (stereo not given) | -27.0 | 20.8 | -2.1 | x | -24.1
NC(=O)c1ccc(C(=O)c2ccc([N+](=O)[O-])cc2)cc1 | -10.8 | 70.2* | -4.5 | -2.8 | -3.9
SMILES | CHO parental Ca | OX1R antag-1 | GalR3 antagonist | GPR7 antagonist | OX1R antag-2
CCc1nc2ccc(C(=O)Nc3cccc(NS(C)(=O)=O)c3)cn2c1N(C)CCN1CCOCC1 | x | x | -2.8 | x | x
O=C1CC(c2ccc(F)cc2)c2cc3c(cc2N1)CCC3 (stereo not given) | -25.8 | 18.9 | -0.3 | 3.4 | -30.4
COc1ccc(NS(=O)(=O)c2ccc(Cl)c(NC(=O)c3ccccc3F)c2)cc1 | -11.1 | 48.8* | -2.7 | x | 16.1
CN(C)S(=O)(=O)c1ccc(C(=O)NNC(=O)c2ccccc2-n2cccc2)cc1 | -6.6 | 3.5 | -0.9 | x | 11.7
COc1ccc(CC2=CC(=O)c3ccccc3C2=O)cc1 | 4.5 | 38.9* | -12.3 | -4.3 | -4.3
COc1ccc(C[C@H]2CN3C(=NC[C@@H]3Cc3ccccc3)N2CCNC(=O)c2ccc(C)c(Br)c2)cc1 | -14.2 | 6.3 | x | 19.3 | 0.9
CCC(C)NCCC(=O)Nc1ccc(Cl)c(S(=O)(=O)Nc2ccc(Cl)cc2)c1 (stereo not given) | -9.1 | 12.4 | -13.6 | 32.5* | 0.1

From PubChem
